Measurements as given in paper PMC7359933 (Clinical and Translational Science, 2020).
Like-named read-outs stand apart in the source and are kept apart here. Marks after values point to notes of the source that are not given here.

Columns and labels:
healthy volunteers [1] = test: Thorough QT/QTc study part 2: Holter ECG, Fridericia-corrected QT interval; type: in vivo, human; settings: for Mean difference vs. placebo (90% CI), msec ddQTcF: MOX 400 mg (C–D); for Mean change from baseline, msec ddQTcF: MOX 400 mg single dose (C)
How it was run: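 Healthy subjects, randomized four-period crossover with 10-day washouts, fed: oral fostemsavir 1,200 mg q.d. or 2,400 mg b.i.d. for 7 days, placebo b.i.d., or single moxifloxacin 400 mg on day 7. Triplicate ECGs from 24-h Holter, read centrally. Baseline is the mean of day-1 predose readings; readings 0.5–22.25 h post-dose on day 7. Linear mixed model gives 90% CI; bound 10 msec; assay sensitivity >5 msec at 2–4 h.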

[2] = cited from earlier work
[3] = heavily treatment‐experienced HIV‐1 infected patients, fostemsavir 600 mg b.i.d., BRIGHTE (NCT02362503) ref 22; cited from earlier work
healthy volunteers [4] = tested on: healthy volunteers; parameters: species or system human; settings: final linear concentration‐ddQTcF model
[5] = cited from earlier work; remark: listed apart in the source
dog = settings: nonclinical assessment of fostemsavir or TMR ref unpublished data; cited from earlier work
[6] = cited from earlier work; remark: listed apart in the source
[7] = cited from earlier work; remark: listed apart in the source
QTc interval = settings: cited from earlier work
[8] = ritonavir 100 mg (q.d. or b.i.d.) ref 18, 21; cited from earlier work

Q: For `COc1c(N2C[C@@H]3CCCN[C@@H]3C2)c(F)cc2c(=O)c(C(=O)O)cn(C3CC3)c12` [MOX, moxifloxacin, reference compound], which “Mean difference vs. placebo (90% CI), msec ddQTcF” value (healthy volunteers [1]; day 7, 0.5 hour) is on record?
A: 0.42 (–1.73, 2.58) msec

Q: What about the “Mean difference vs. placebo (90% CI), msec ddQTcF” value (healthy volunteers [1]; day 7, 1 hour) of the same compound?
A: 2.95 (0.80, 5.10) msec

Q: And the “Mean difference vs. placebo (90% CI), msec ddQTcF” value (healthy volunteers [1]; day 7, 2 hour)?
A: 8.69 (6.57, 10.82)^a msec

Q: And the “Mean difference vs. placebo (90% CI), msec ddQTcF” value (healthy volunteers [1]; day 7, 3 hour)?
A: 10.43 (8.32, 12.54)^b msec

Q: And the “Mean difference vs. placebo (90% CI), msec ddQTcF” value (healthy volunteers [1]; day 7, 4 hour)?
A: 10.33 (8.22, 12.44)^c msec

Q: What about the “Mean difference vs. placebo (90% CI), msec ddQTcF” value (healthy volunteers [1]; day 7, 5 hour) of the same compound?
A: 8.83 (6.72, 10.94) msec

Q: What about the “Mean difference vs. placebo (90% CI), msec ddQTcF” value (healthy volunteers [1]; day 7, 6 hour) of the same compound?
A: 7.98 (5.87, 10.09) msec

Q: And the “Mean difference vs. placebo (90% CI), msec ddQTcF” value (healthy volunteers [1]; day 7, 8 hour)?
A: 8.05 (5.94, 10.17) msec

Q: What about the “Mean difference vs. placebo (90% CI), msec ddQTcF” value (healthy volunteers [1]; day 7, 10 hour) of the same compound?
A: 8.96 (6.85, 11.07) msec

Q: What about the “Mean difference vs. placebo (90% CI), msec ddQTcF” value (healthy volunteers [1]; day 7, 11.5 hour) of the same compound?
A: 8.75 (6.64, 10.86) msec

Q: And the “Mean difference vs. placebo (90% CI), msec ddQTcF” value (healthy volunteers [1]; day 7, 14 hour)?
A: 7.55 (5.44, 9.66) msec

Q: What about the “Mean difference vs. placebo (90% CI), msec ddQTcF” value (healthy volunteers [1]; day 7, 15 hour) of the same compound?
A: 5.64 (3.52, 7.75) msec

Q: And the “Mean difference vs. placebo (90% CI), msec ddQTcF” value (healthy volunteers [1]; day 7, 16 hour)?
A: 6.92 (4.81, 9.03) msec

Q: What about the “Mean difference vs. placebo (90% CI), msec ddQTcF” value (healthy volunteers [1]; day 7, 22.25 hour) of the same compound?
A: 6.19 (4.08, 8.30) msec

Q: And the “Mean change from baseline, msec ddQTcF” value (healthy volunteers [1]; day 7, 0.5 hour)?
A: –7.12 msec

Q: What about the “Mean change from baseline, msec ddQTcF” value (healthy volunteers [1]; day 7, 1 hour) of the same compound?
A: –4.82 msec

Q: And the “Mean change from baseline, msec ddQTcF” value (healthy volunteers [1]; day 7, 2 hour)?
A: –1.93 msec

Q: What about the “Mean change from baseline, msec ddQTcF” value (healthy volunteers [1]; day 7, 3 hour) of the same compound?
A: 0.40 ms

Q: What about the “Mean change from baseline, msec ddQTcF” value (healthy volunteers [1]; day 7, 4 hour) of the same compound?
A: 3.30 ms

Q: What about the “Mean change from baseline, msec ddQTcF” value (healthy volunteers [1]; day 7, 5 hour) of the same compound?
A: 4.16 ms

Q: And the “Mean change from baseline, msec ddQTcF” value (healthy volunteers [1]; day 7, 6 hour)?
A: –0.81 msec

Q: And the “Mean change from baseline, msec ddQTcF” value (healthy volunteers [1]; day 7, 8 hour)?
A: –0.74 msec

Q: And the “Mean change from baseline, msec ddQTcF” value (healthy volunteers [1]; day 7, 10 hour)?
A: 5.78 ms

Q: What about the “Mean change from baseline, msec ddQTcF” value (healthy volunteers [1]; day 7, 11.5 hour) of the same compound?
A: 1.83 ms

Q: What about the “Mean change from baseline, msec ddQTcF” value (healthy volunteers [1]; day 7, 14 hour) of the same compound?
A: 0.60 ms

Q: And the “Mean change from baseline, msec ddQTcF” value (healthy volunteers [1]; day 7, 15 hour)?
A: 1.49 ms

Q: And the “Mean change from baseline, msec ddQTcF” value (healthy volunteers [1]; day 7, 16 hour)?
A: 5.41 ms

Q: What about the “Mean change from baseline, msec ddQTcF” value (healthy volunteers [1]; day 7, 22.25 hour) of the same compound?
A: 2.73 ms

Q: And the “lower bound of multiplicity‐adjusted 90% CI of ddQTcF (assay sensitivity)” value (healthy volunteers [1]; moxifloxacin 400 mg, at 2, 3, and 4 hours)?
A: above 5 msec

Q: With `COc1cnc(-n2cnc(C)n2)c2[nH]cc(C(=O)C(=O)N3CCN(C(=O)c4ccccc4)CC3)c12` [TMR, temsavir] as the compound, how does the membrane permeability [2] read?
A: good

Q: And the “geometric mean TMR peak plasma concentration (Cmax)” value [3]?
A: 1,770 ng/mL

Q: What about the “Intercept θ1, bootstrap parameter estimate for n = 1,000 (90% CI)” value (healthy volunteers [4]) of the same compound?
A: –0.727 (–2.500, 1.072) msec

Q: What about the “Intercept θ1, population mean estimate (% RSE)” value (healthy volunteers [4]) of the same compound?
A: –0.783 (139) msec

Q: And the “Slope θ2, bootstrap parameter estimate for n = 1,000 (90% CI)” value (healthy volunteers [4])?
A: 0.00126 (0.0011, 0.00142) msec per ng/mL TMR

Q: What about the “Slope θ2, population mean estimate (% RSE)” value (healthy volunteers [4]) of the same compound?
A: 0.00126 (7.9) msec per ng/mL TMR

Q: And the “relationship of ddQTcF with plasma TMR concentration” value (healthy volunteers [1]; graphical assessment, part 2 data)?
A: positive linear relationship

Q: What about the “influence of hepatic impairment on Cmax” value [5] of the same compound?
A: < 1.72 fold

Q: What about the “maximum observed TMR concentrations indicating cardiovascular liability” value (dog) of the same compound?
A: ≥ 3,600 ng/mL

Q: What about the “effect of renal impairment on Cmax” value [6] of the same compound?
A: no effect

Q: For `CC(C)c1nc(CN(C)C(=O)N[C@@H](CCN2CCOCC2)C(=O)N[C@H](CC[C@H](Cc2ccccc2)NC(=O)OCc2cncs2)Cc2ccccc2)cs1` [cobicistat], which “increase in Cmax compared to without concomitant cobicistat” value ([7]; coadministration with cobicistat ref 21, 22) is on record?
A: 1.71 fold

Q: What about the “increase in TMR plasma Cmax” value ([7]; cobicistat 150 mg q.d. ref 18, 21) of the same compound?
A: 71%

Q: For `Cc1cc(/C=C/C#N)cc(C)c1Nc1ccnc(Nc2ccc(C#N)cc2)n1` [rilpivirine], which “QTc prolongation, one‐sided 95% CI upper bound” value (QTc interval; supratherapeutic dose 75 mg ref 11) is on record?
A: 15.3 ms

Q: And the “QTc prolongation, one‐sided 95% CI upper bound” value (QTc interval; therapeutic dose 25 mg ref 11)?
A: 8.2 ms

Q: Which “increase in TMR plasma Cmax” value [8] does the source give for `CC(C)c1nc(CN(C)C(=O)N[C@H](C(=O)N[C@@H](Cc2ccccc2)C[C@H](O)[C@H](Cc2ccccc2)NC(=O)OCc2cncs2)C(C)C)cs1` [ritonavir] here?
A: 45–53%
